Series [1] is described as follows: melting temperature; fluorescence melt of hairpins on a sequencing array, two-state fit, raised by 9.35 °C to match UV melts. Particulars: sodium 0.088 M. A digest of the protocol: (§1)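 Cy3 fluorescence of library hairpins on a sequenced MiSeq flow cell, with annealed Cy3 and quencher oligos, was imaged in 50 mM Na-HEPES pH 8.0, 25 mM NaCl in 2.5 °C steps up to 60 °C. Signals were normalised to pre-quench Cy3 and to control variants. Melting temperature and folding enthalpy came from bootstrapped two-state fits, inverse-variance combined over four replicates. Fitted temperatures were raised by 9.35 °C to match UV melts.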

The nature of series [2]: folding enthalpy; higher = less favourable; fluorescence melt of hairpins on a sequencing array, two-state fit. The settings on record: sodium 0.088 M. A digest of the protocol: as §1

In the case of GTATAGTCGAAAGACTAC (((..(((....)))))), the Tm in series [1] was determined as 32.6 °C. Also, in series [2], the folding enthalpy is -11.9 kcal/mol.

Regarding GTATATCGAAAGATCTAC (((.(((....))).))), the Tm in series [1] turned out to be 31.8 °C. In addition, the folding enthalpy in series [2] is -19.5 kcal/mol.

GTATCCACGAAAGTGTAC (((..(((....)))))): the Tm in series [1] came out at 21.2 °C. Moreover, in series [2], the folding enthalpy was -10.6 kcal/mol.

Turning to GTATCCGAAAGGACGTAC ((((((....)))..))), the Tm in series [1] worked out at 25.9 °C. For the same sequence, the folding enthalpy in series [2] was -9.37 kcal/mol.

In the case of GTATCCGAAAGGACTAC ((((((....))).))), the Tm in series [1] was found to be 35.9 °C. In addition, the folding enthalpy in series [2] is -14.3 kcal/mol.

As for GTATCCGAAAGGAGGTAC ((((((....)))..))), the Tm in series [1] came out at 28.5 °C. Also, in series [2], the folding enthalpy was -10.3 kcal/mol.

Turning to GTATCCGAAAGGATATAC ((((((....)))..))), the Tm in series [1] stood at 44.8 °C. Further, the folding enthalpy in series [2] was -13.8 kcal/mol.

Turning to GTATCCGAAAGGATTTAC ((((((....)))..))), the Tm in series [1] came to 30.6 °C. Also, in series [2], the folding enthalpy is -12 kcal/mol.

As for GTATCCGGAAACAGATAC (((((.(....).))))), in series [1], the Tm turned out to be 31.7 °C. Moreover, the folding enthalpy in series [2] was -23.4 kcal/mol.

As for GTATCCGGAAACGGACAC ((.((((....)))).)), the Tm in series [1] was 39 °C. Further, in series [2], the folding enthalpy was -19.8 kcal/mol.

Take GTATCGCCGAAAGGCTAC (((..(((....)))))): in series [1], the Tm was 32.9 °C. Also, the folding enthalpy in series [2] is -6.58 kcal/mol.

Consider GTATCGGGAAACTGATGC (.(((.(....).))).), for which the Tm in series [1] was 33.1 °C. The folding enthalpy in series [2] was -29.6 kcal/mol.

In the case of GTATCTCGAAAGAGCTAC (((.(((....))).))), the Tm in series [1] was found to be 36 °C. Moreover, the folding enthalpy in series [2] is -21.8 kcal/mol.

As to GTATCTGGAAACAGACAC ((.((((....)))).)), in series [1], the Tm amounted to 30.7 °C. In addition, in series [2], the folding enthalpy was -26.2 kcal/mol.

As for GTATCTGGAAACAGATAC (((((((....))))))), the Tm in series [1] is 56.1 °C. Also, in series [2], the folding enthalpy was -39.5 kcal/mol.

With GTATCTGGAAACGGATAC (((((.(....).))))), in series [1], the Tm turned out to be 44.8 °C. Further, the folding enthalpy in series [2] was -38 kcal/mol.

Regarding GTATGAGGAAACCCATAC (((((.(....).))))), the Tm in series [1] was determined as 35.3 °C. For the same sequence, the folding enthalpy in series [2] was -30.3 kcal/mol.

For GTATGCCGAAAGGCGTAC (((.(((....))).))), the Tm in series [1] was 63.4 °C. In series [2], the folding enthalpy was -26.2 kcal/mol.

For the sequence GTATGCGAAAGCAGATAC ((((((....)))..))), the Tm in series [1] is 36.7 °C. In addition, in series [2], the folding enthalpy was -12.9 kcal/mol.

With GTATGCGAAAGCATTTAC ((((((....)))..))), in series [1], the Tm is 30.6 °C. Besides, the folding enthalpy in series [2] is -8.67 kcal/mol.

Take GTATGCGCGAAAGCGTAC (((..(((....)))))): in series [1], the Tm stood at 31.3 °C. The folding enthalpy in series [2] is -9.22 kcal/mol.

In the case of GTATGGGGAAACCCATGC (.(((((....))))).), the Tm in series [1] was 49 °C. Besides, the folding enthalpy in series [2] was -20.9 kcal/mol.

Regarding GTATGTACGAAAGTATAC (((..(((....)))))), in series [1], the Tm is 31 °C. In addition, the folding enthalpy in series [2] is -11.4 kcal/mol.

Regarding GTATGTCGAAAGACTAC (((.(((....)))))), the Tm in series [1] came out at 41.3 °C. In series [2], the folding enthalpy was -19.2 kcal/mol.

For GTATGTGGAAACACATGC (.(((((....))))).), the Tm in series [1] was 47.9 °C. Moreover, the folding enthalpy in series [2] was -24.3 kcal/mol.

Consider GTATGTGGAAACATATGC (.((.((....)).)).), for which the Tm in series [1] turned out to be 37.5 °C. Further, in series [2], the folding enthalpy was -24.1 kcal/mol.

Turning to GTATGTGGAAACATGTAC (((..((....))..))), the Tm in series [1] was found to be 30.9 °C. Moreover, in series [2], the folding enthalpy was -16.4 kcal/mol.

As to GTATGTGGAAACGCATAC (((((.(....).))))), the Tm in series [1] is 46.9 °C. Moreover, in series [2], the folding enthalpy was -29.7 kcal/mol.

As to GTATTAGCGAAAGCTTAC (((..(((....)))))), in series [1], the Tm worked out at 25.5 °C. For the same sequence, the folding enthalpy in series [2] was -12.8 kcal/mol.

In the case of GTATTCGAAAGAATTTAC ((((((....)))..))), the Tm in series [1] came out at 27.5 °C. For the same sequence, in series [2], the folding enthalpy was -12.2 kcal/mol.

Source of the values: the array DNA melting data of Ke et al. (doi:10.1101/2024.01.08.574731).
